Here are results for eleven compounds from ChEMBL document CHEMBL1145969, “New semisynthetic quassinoids with in vivo antimalarial activity” (J Med Chem, 2003).

For orientation: pEC50 means the EC50 on a negative log10 scale, so that one unit is a factor of ten. For orientation: ED50 means the midpoint of the dose-response relation. As a reminder, the ILS is how much longer treated animals lived than controls.

pEC50: −log10 of the molar value. A value given as a limit tells only on which side of the number the result lay.

For one test, the system named is FM3A. The experiment in a line: Cytotoxicity of compound was tested against mouse mammary tumor FM3A cells. The test is classed as functional, cell-based.
The nature of test [1]: Selectivity index defined as mean of EC50 value for FM3A cells/mean of EC50 value for Plasmodium falciparum was determined. The format is functional. In outline:
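Index is the mean EC50 in FM3A mouse mammary tumor cells (the host-cell model) divided by the mean EC50 against chloroquine-sensitive P. falciparum FCR-3.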

In test [2] the test system is Mus musculus. The experiment in a line: In Vivo antimalarial activity of compound was tested in Plasmodium berghei infected mice (Mus musculus). The format is functional. In outline: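 Four-day suppressive test in P. berghei-infected mice, dosed daily at up to 3.0 mg/kg per day. Parasitemia is the number of infected erythrocytes over total erythrocytes. Survival is scored as increase of life span: ILS = (T/C − 1) × 100%, using mean survival days of the treated (T) and control (C) groups.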

For test [3], the system named is Mus musculus. Nature of the test: Antimalarial potency was evaluated by the increase of life span of mice (Mus musculus) at 1 mg/kg. The format is functional. The method, boiled down:
(§1)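 Mice infected with P. berghei were treated daily in a 4-day suppressive test, with the dose as given in each line. Increase of life span = (T/C − 1) × 100%, where T and C are the mean survival days of the treated and control groups.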

The next test concerns Plasmodium falciparum. The experiment in a line: In vitro antimalarial activity against Plasmodium falciparum. The test is classed as functional, organism-based. In outline:
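Chloroquine-sensitive P. falciparum, FCR-3 strain, grown in vitro; potency is reported as EC50.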

The test system of test [4] is Mus musculus. Nature of the test: Antimalarial potency was evaluated by the increase of life span of mice (Mus musculus) at 3 mg/kg. The test is classed as functional. In outline: as §1

In the test with FM3A, `COC(=O)[C@@]12OC[C@]34[C@H]([C@@H](O)[C@@H]1O)[C@@]1(C)CC(=O)C(OC(C)=O)=C(C)[C@@H]1C[C@H]3OC(=O)[C@H](OC(C)=O)[C@@H]24` gave a pEC50 of 4.80. The Selectivity index in test [1] is listed as 410. In the test on Mus musculus [2], the 50% effect level (ED50) was put at a dose of 0.46 mg/kg and the ED90 was found to be 0.98 mg/kg. Also, the ILS at 1 mg/kg in the test on Mus musculus [3] came to 49%.

With `COC(=O)O[C@H]1C(=O)O[C@@H]2C[C@H]3C(C)=C(O)C(=O)C[C@]3(C)[C@H]3[C@@H](O)[C@H](O)[C@@]4(C(=O)OC)OC[C@]32[C@@H]14`, the pEC50 was 5.06 with FM3A and 7.28 in the test on Plasmodium falciparum. In test [1], this compound gave a Selectivity index of 164.

In the case of `CCCOC(=O)OC1=C(C)[C@@H]2C[C@H]3OC(=O)[C@H](OC(=O)OCCC)[C@H]4[C@]5(C(=O)OC)OC[C@]34[C@H]([C@@H](O)[C@@H]5O)[C@@]2(C)CC1=O`, the pEC50 in the test with FM3A was 5.18; in the test on Plasmodium falciparum, 7.00. Also, the Selectivity index in test [1] was determined as 66.

`COC(=O)[C@@]12OC[C@]34[C@H]([C@@H](O)[C@@H]1O)[C@@]1(C)CC(=O)C(OC(=O)OC(C)C)=C(C)[C@@H]1C[C@H]3OC(=O)[C@H](OC(=O)OC(C)C)[C@@H]24` showed a pEC50 in the test with FM3A of 4.96. Also, the pEC50 with Plasmodium falciparum was 7.10. Moreover, the ILS at 3 mg/kg in the test on Mus musculus [4] is 86%. In addition, the Selectivity index in test [1] turned out to be 138. In the test on Mus musculus [2], the ED50 is 1.4 mg/kg and the ED90 is greater than 3 mg/kg.

In the test with FM3A, `COC(=O)OC1=C(C)[C@@H]2C[C@H]3OC(=O)[C@H](OC(=O)OC)[C@H]4[C@]5(C(=O)OC)OC[C@]34[C@H]([C@@H](O)[C@@H]5O)[C@@]2(C)CC1=O` gave a pEC50 of less than 4.20. In the test on Plasmodium falciparum, this compound showed a negative logarithm of the EC50 (pEC50) of 7.05. This compound also returned an ILS at 3 mg/kg in the test on Mus musculus [4] of 196%. In addition, the Selectivity index in test [1] is listed as greater than 700. In the test with Mus musculus [2], it took a dose of 1.3 mg/kg to reach the 50% effect level (ED50) and the ED90 worked out at 3 mg/kg.

Consider `COC(=O)[C@@]12OC[C@]34[C@H]([C@@H](O)[C@@H]1O)[C@@]1(C)CC(=O)C(OC(C)=O)=C(C)[C@@H]1C[C@H]3OC(=O)[C@H](O)[C@@H]24`, for which the pEC50 with FM3A is less than 4.49; with Plasmodium falciparum it was 6.06. The Selectivity index in test [1] was greater than 36.

In the case of `CCCCOC(=O)OC1=C(C)[C@@H]2C[C@H]3OC(=O)[C@H](OC(=O)OCCCC)[C@H]4[C@]5(C(=O)OC)OC[C@]34[C@H]([C@@H](O)[C@@H]5O)[C@@]2(C)CC1=O`, the pEC50 with FM3A was 6.15; in the test on Plasmodium falciparum it was 7.85. In test [1], this compound returned a Selectivity index of 50.

On to `CCOC(=O)OC1=C(C)[C@@H]2C[C@H]3OC(=O)[C@H](OC(=O)OCC)[C@H]4[C@]5(C(=O)OC)OC[C@]34[C@H]([C@@H](O)[C@@H]5O)[C@@]2(C)CC1=O`, for which the results for the pEC50 in the test with FM3A and with Plasmodium falciparum were 4.44 and 7.19, respectively. The same compound displayed an ILS at 3 mg/kg in the test on Mus musculus [4] of 182%. In test [1], this compound came in with a Selectivity index of 563. This compound also registered an ED50 in the test with Mus musculus [2] of 0.49 mg/kg. In the test with Mus musculus [2], the ED90 amounted to 1.9 mg/kg.

For `COC(=O)[C@@]12OC[C@]34[C@H]([C@@H](O)[C@@H]1O)[C@@]1(C)CC(=O)C(O)=C(C)[C@@H]1C[C@H]3OC(=O)[C@H](OC(C)=O)[C@@H]24` [BRUCEINE B], in the test with FM3A, the pEC50 is 5.10. In addition, the Selectivity index in test [1] amounted to 333.

With `COC(=O)[C@@]12OC[C@]34[C@H]([C@@H](O)[C@@H]1O)[C@@]1(C)CC(=O)C(O)=C(C)[C@@H]1C[C@H]3OC(=O)[C@H](O)[C@@H]24` [BRUCEOLIDE], the ED50 in the test on Mus musculus [2] was determined as 1.1 mg/kg.

`CCN(CC)CCCC(C)Nc1ccnc2cc(Cl)ccc12` (stereo not drawn) [CHLOROQUINE] had a pEC50 in the test with FM3A of 4.49. For the same compound, the ILS at 3 mg/kg with Mus musculus [4] was 15%. The Selectivity index in test [1] stood at 1780. In addition, in the test with Mus musculus [2], the ED50 amounted to 2 mg/kg and the ED90 was 3.3 mg/kg.
